Test results taken from ChEMBL document CHEMBL1122158, “Agents with potential specificity against melanotic melanoma” (1982).

Experiments:
B16 [1] = test: In vivo antitumor activity against B-16 Melanoma after intraperitoneal tumor implantation and then intraperitoneal administration of 100 mg/kg of dose; type: functional, Mus musculus
Method in brief: (§1)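 B-16 melanoma was implanted intraperitoneally and dosed per NCI protocols. Intraperitoneal treatment began 24 h after implant and was given once daily on days 1-9. Activity was expressed as % T/C, with T/C ≥ 125% taken as statistically significant.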

B16 [2] = test: In vivo antitumor activity against B-16 Melanoma after intraperitoneal tumor implantation and then intraperitoneal administration of 150 mg/kg of dose; type: functional, Mus musculus; method in brief: as §1
B16 [3] = test: In vivo antitumor activity against B-16 Melanoma after intraperitoneal tumor implantation and then intraperitoneal administration of 75 mg/kg of dose; type: functional, Mus musculus; method in brief: as §1
KB = test: In vitro effective dose that causes 50% inhibition of growth of KB cell line - human epidermoid carcinoma of the nasopharynx; type: functional; conditions: read-out: ED50 (the source's name)
M2R = test: In vitro effective dose that causes 50% inhibition of growth of M2R cell line - amelanotic melanoma; type: functional; conditions: Mus musculus, in the assay text read “melanotic melanoma” for “amelanotic melanoma”, read-out: ED50 (the source's name)
Method in brief: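 1 × 10^4 cells seeded in a 1:1 DMEM/Ham's F-12 medium with 1.2 g/L NaHCO3, 15 mM HEPES and 10% fetal bovine serum, at 37 °C in 5% CO2. After 24 h, the medium was replaced with fresh medium holding the test agent at various concentrations. Growth was followed for at least 3 more days by trypsinizing and Coulter counting. Net cell increase was expressed as % of control when controls had grown 8-fold.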

A2 (Mus musculus) = test: In vitro effective dose that causes 50% inhibition of growth of A2 cell line - amelanotic melanoma; conditions: read-out: ED50 (the source's name)
PS = test: In vitro effective dose that causes 50% inhibition of growth of PS cell line - P388 lymphocytic leukemia; conditions: Mus musculus, read-out: ED50 (the source's name)

Row | EC50 (KB) [µM] | EC50 (A2 (Mus musculus)) [µM] | EC50 (PS) [µM] | Structure (SMILES) | T/C (B16 [1]) [%] | T/C (B16 [2]) [%] | T/C (B16 [3]) [%] | EC50 (M2R) [µM]
1 | 300 | > 100 | 300 | NC(CCCNc1cccc(O)c1)C(=O)O (stereo unspecified) | 87 | 82 | 104 | > 100
2 | 120 | 22 | 9.5 | NC(CCCNc1ccc(O)cc1)C(=O)O (stereo unspecified) | 98 | 106 | 122 | 13
3 | 140 | 54 | 32 | NC(CNc1ccc(O)cc1)C(=O)O (stereo unspecified) | 103 | 101 | 111 | 24
